Data taken from publication PMC3558988 (Journal of Chemotherapy (Florence, Italy), 2013).

Assays:
[1] = tested on: three strains of S. aureus; assay: MIC summary over the three test strains; type: cell-based, Staphylococcus aureus
Procedure, shortened: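 Broth microdilution MICs per CLSI guidelines, run in triplicate, for the test compound and a panel of comparator antimicrobials including linezolid. Tested against the three S. aureus isolates used in the study (one MSSA, one CA-MRSA, one HA-MRSA).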

[2] = Pharmacokinetics after single oral doses in MSSA-infected neutropenic mice; type: in vivo; conditions: for fAUC0–24: free drug
[3] = Plasma protein-binding by ultrafiltration; type: in vitro ADME; conditions: mouse plasma, 0·1 to 2 μg/ml
[4] = cited from earlier work
CA-MRSA = assay: Neutropenic murine thigh infection model, single-dose response; type: in vivo, Staphylococcus aureus; conditions: 24 hours
MSSA ATCC 29213 = assay: Neutropenic murine thigh infection model, efficacy and pharmacodynamics; type: in vivo, Staphylococcus aureus; conditions: oral, neutropenic mice, 24 hours
[5] = tested on: CA-MRSA (No. 32, CDC type USA300, PVL-positive); assay: MIC by broth microdilution; type: cell-based; conditions: Staphylococcus aureus

Cc1c(CN(C)C(=O)/C=C/c2cnc3c(c2)CCC(=O)N3)oc2ccccc12 [AFN-1252]
level of activity (MIC) greater than linezolid [1]: at least 500 fold
level of activity (MIC) greater than other antibacterials tested [1]: at least 32 fold
fAUC0–24 ([2]; 5 mg/kg single oral dose): 113 ng·h/mL
fAUC0–24 ([2]; 10 mg/kg single oral dose): 141 ng·h/mL
fAUC0–24 ([2]; 30 mg/kg single oral dose): 160 ng·h/mL
fAUC0–24 ([2]; 100 mg/kg single oral dose): 285 ng·h/mL
PK profile (dose proportionality of fAUC, fCmax, Tmax) ([2]; single oral doses 2·5-100 mg/kg): non-linear exposures
concentration dependence of protein binding [3]: no concentration-dependent binding
permeability ([4]; BCS): high
Biopharmaceutics Classification System class [4]: Class 2
dose giving marked reduction in bacterial count relative to time 0 (CA-MRSA; single oral dose): ≥ 10 mg/kg
doses giving reductions in total bacterial count of 1 log and greater compared to time 0 (MSSA ATCC 29213; MSSA): ≥ 20 mg/kg
dose at which reduction in MSSA growth rate began (MSSA ATCC 29213): 5 mg/kg

CCC[C@@H]1C[C@@H](C(=O)N[C@@H]([C@H]2O[C@H](SC)[C@H](O)[C@@H](O)[C@H]2O)[C@H](C)Cl)N(C)C1 [Clindamycin]
MIC [5]: > 16 µg/mL

CC[C@H]1OC(=O)[C@H](C)[C@@H](O[C@H]2C[C@@](C)(OC)[C@@H](O)[C@H](C)O2)[C@H](C)[C@@H](O[C@@H]2O[C@H](C)C[C@H](N(C)C)[C@H]2O)[C@](C)(O)C[C@@H](C)C(=O)[C@H](C)[C@@H](O)[C@]1(C)O [Erythromycin]
MIC [5]: > 32 µg/mL

CC(=O)NC[C@H]1CN(c2ccc(N3CCOCC3)c(F)c2)C(=O)O1 [Linezolid]
effect on bacterial growth (CA-MRSA; 10 and 40 mg/kg single oral dose): some suppression of growth
doses required to achieve consistent reductions in CFU (CA-MRSA; single oral dose): ≥ 100 mg/kg
